Our source for the Activity and Ki values is ChEMBL document CHEMBL3585296, “Flavonoids from Perovskia atriplicifolia and Their in Vitro Displacement of the Respective Radioligands for Human Opioid and Cannabinoid Receptors” (J Nat Prod, 2015).

SMILES strings stand for the structures.

As a reminder, the Ki is a measure of affinity in units of concentration, obtained from inhibition or displacement. High values mean lower affinity, low ones higher affinity.

Experiment [1] has as its target Cannabinoid receptor 1 (Homo sapiens) (UniProt P21554). The experiment in a line: Displacement of [3H]-CP55940 from human CB1 receptor transfected into HEK293 cells at 10 uM by microplate scintillation counting. The class given is cell-based. The gist of the method: (§1)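 HEK293 cells stably expressing cloned human CB1 or CB2 were grown in DMEM/F-12 with 0.5 mg/mL G418. Membranes were made by sonication and differential centrifugation. Compound at 10 μM (independent triplicate dilutions) was incubated with [3H]-CP 55,940, at 1.6975 nM for CB1 or 1.959 nM for CB2. Membrane was 5 μg for CB1 or 1 μg for CB2. Incubation was 90 min at 37 °C in Tris/EDTA/NaCl/0.2% BSA, pH 7.4. Bound label was collected on GF/C filters. Nonspecific binding was defined with 10 μM CP-55,940. Results are given as % displacement.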
On the technique in general: Displacement assays read how much labelled ligand stays bound in the presence of the test substance.

Experiment [2] deals with Cannabinoid receptor 2 (Homo sapiens) (UniProt P34972). The experiment in a line: Displacement of [3H]-CP55940 from human CB2 receptor transfected into HEK293 cells at 10 uM by microplate scintillation counting. The class given is cell-based. In outline: as §1
Experiment [3] deals with T1, Delta-type opioid receptor (Homo sapiens, UniProt P41143). The experiment in a line: Agonist activity at human delta opioid receptor transfected into HEK293 cells assessed as effect on [35S]-GTPgammaS binding at 300 uM. The class given is functional, cell-based. In outline: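 Modified GTPγ[35S] functional assay. Tested at 300 μM. Binding is expressed as percent of the maximal GTPγ[35S] binding given by the full agonist DPDPE.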
A general note: GTPγS is a poorly hydrolysed GTP analogue; its binding reports G protein activation.

Experiment [4] deals with T1, Delta-type opioid receptor. Briefly: Displacement of [3H]DPDPE from delta opioid receptor (unknown origin) transfected into HEK293 cells by microplate scintillation counting. The class given is cell-based.
Experiment [5] concerns the target T1, Delta-type opioid receptor. Briefly: Displacement of [3H]DPDPE from delta opioid receptor (unknown origin) transfected into HEK293 cells at 10 uM by microplate scintillation counting. The class given is cell-based. The gist of the method: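 HEK293 cells stably expressing the δ opioid receptor were kept in DMEM with 0.2 mg/mL G418. Compound at 10 μM (triplicate dilutions) was incubated with 0.99 nM [3H]-DPDPE and 20 μg membrane for 60 min in 50 mM Tris-HCl, pH 7.4. Bound label was collected by GF/B filtration. Nonspecific binding was defined with 10 μM DPDPE. Results are given as % displacement.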

T1 sequence (P41143 whole entry): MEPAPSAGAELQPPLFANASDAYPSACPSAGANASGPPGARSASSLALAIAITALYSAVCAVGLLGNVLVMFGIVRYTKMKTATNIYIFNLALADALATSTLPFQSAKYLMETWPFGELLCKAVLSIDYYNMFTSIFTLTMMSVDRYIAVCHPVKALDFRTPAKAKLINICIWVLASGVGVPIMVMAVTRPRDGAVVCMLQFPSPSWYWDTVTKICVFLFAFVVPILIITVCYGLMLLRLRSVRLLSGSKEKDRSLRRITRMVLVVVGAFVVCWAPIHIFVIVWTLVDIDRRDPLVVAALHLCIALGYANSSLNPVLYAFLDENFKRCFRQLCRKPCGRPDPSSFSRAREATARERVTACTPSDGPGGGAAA
Cannabinoid receptor 1 (Homo sapiens), sequence (P21554 whole entry): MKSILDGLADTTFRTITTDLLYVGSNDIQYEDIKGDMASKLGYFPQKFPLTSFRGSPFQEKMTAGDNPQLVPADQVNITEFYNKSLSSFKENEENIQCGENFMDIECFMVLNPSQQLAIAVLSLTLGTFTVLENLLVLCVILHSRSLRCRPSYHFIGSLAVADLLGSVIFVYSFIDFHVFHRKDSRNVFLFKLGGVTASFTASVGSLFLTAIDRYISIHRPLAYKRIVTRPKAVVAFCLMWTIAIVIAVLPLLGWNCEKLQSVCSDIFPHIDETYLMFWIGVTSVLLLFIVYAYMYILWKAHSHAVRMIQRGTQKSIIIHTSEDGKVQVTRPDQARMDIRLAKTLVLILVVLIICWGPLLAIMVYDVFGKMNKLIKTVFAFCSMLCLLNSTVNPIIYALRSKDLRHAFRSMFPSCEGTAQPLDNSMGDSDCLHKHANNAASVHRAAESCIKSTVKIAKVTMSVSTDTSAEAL
Cannabinoid receptor 2 (Homo sapiens), sequence (P34972 whole entry): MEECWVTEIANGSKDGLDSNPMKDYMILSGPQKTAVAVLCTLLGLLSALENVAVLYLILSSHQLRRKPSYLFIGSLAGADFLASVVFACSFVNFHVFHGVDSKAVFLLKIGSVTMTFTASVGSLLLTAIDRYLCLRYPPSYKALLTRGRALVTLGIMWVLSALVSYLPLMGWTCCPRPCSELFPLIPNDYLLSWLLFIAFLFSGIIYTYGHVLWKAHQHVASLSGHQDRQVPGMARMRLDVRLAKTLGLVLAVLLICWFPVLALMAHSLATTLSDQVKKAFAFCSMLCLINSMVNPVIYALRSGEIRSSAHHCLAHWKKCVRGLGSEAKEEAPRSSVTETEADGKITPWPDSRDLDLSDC

For the compound `COc1ccc(-c2cc(=O)c3c(O)c(OC)c(OC)cc3o2)cc1OC`, the Activity was found to be 3% in experiment [1], 4.2% in experiment [2], 32% in experiment [3] and 86% in experiment [5]. The same compound gave a Ki in experiment [4] of 3.1 µM.

Consider `COc1ccc(-c2cc(=O)c3c(O)c(OC)c(O)cc3o2)cc1OC`, for which the Activity in experiment [1] turned out to be 0.3%; in experiment [2] it was 12.5%; in experiment [5] it was 19.9%.

As to `COc1ccc(-c2cc(=O)c3c(O)c(OC)c(O)cc3o2)cc1` [PECTOLINARIGENIN], the Activity is 19.3% in experiment [1], 13.5% in experiment [2], 48% in experiment [3] and 79.9% in experiment [5]. Further, the inhibitory constant (Ki) in experiment [4] was 8.4 µM.

Consider `COc1ccc(-c2cc(=O)c3c(O)c(OC)c(OC)cc3o2)cc1` [SALVIGENIN], for which the Activity was determined as 1.7% in experiment [1], 8.3% in experiment [2], 88% in experiment [3] and 31.6% in experiment [5]. This compound yielded an inhibition constant (Ki) in experiment [4] of more than 26 µM.
